Series [1] is described as follows: Cytotoxicity against Wistar rat neutrophils assessed as reduction in cell viability at 10 nM after 18 hrs by trypan blue staining method. The conditions noted are these: neutrophil, 0.01 µM. It counts as cell-based. The method, boiled down:
(§1)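 Neutrophils were elicited in male Wistar rats by intraperitoneal oyster glycogen (1%, 10 mL) and harvested after 4 h. Cells were exposed to compound at 1, 10, 100 or 1000 nM, with or without LPS, for 18 h in RPMI1640 with 10% FBS. Viability was scored by trypan blue staining against medium-only controls.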

Series [2] relates to Neutrophil. Description: Antiinflammatory activity in Wistar rat neutrophils assessed as decrease in PGE2 level at 10 nM after 18 hrs by EIA. It counts as functional, cell-based. The gist of the method: (§2)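 Neutrophils were taken from male Wistar rats 4 h after intraperitoneal oyster glycogen (1%, 10 mL). Cells were cultured in RPMI1640 with 10% FBS, with compound at 10 nM, with or without LPS, for 18 h. PGE₂ in the culture supernatant was quantified by EIA. Data are the mean ± s.e.m. of cells from four animals, compared against medium-only control cells.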

The subject of series [3] is Neutrophil. As to the kind of experiment: Antiinflammatory activity in Wistar rat neutrophils assessed as decrease in LPS-induced PGE2 secretion at 10 nM after 18 hrs by EIA. It counts as functional, cell-based. The gist of the method: as §2
The target in series [4] is T1, Prostaglandin G/H synthase 1 (Rattus norvegicus) (UniProt Q63921).
T1 sequence (whole entry): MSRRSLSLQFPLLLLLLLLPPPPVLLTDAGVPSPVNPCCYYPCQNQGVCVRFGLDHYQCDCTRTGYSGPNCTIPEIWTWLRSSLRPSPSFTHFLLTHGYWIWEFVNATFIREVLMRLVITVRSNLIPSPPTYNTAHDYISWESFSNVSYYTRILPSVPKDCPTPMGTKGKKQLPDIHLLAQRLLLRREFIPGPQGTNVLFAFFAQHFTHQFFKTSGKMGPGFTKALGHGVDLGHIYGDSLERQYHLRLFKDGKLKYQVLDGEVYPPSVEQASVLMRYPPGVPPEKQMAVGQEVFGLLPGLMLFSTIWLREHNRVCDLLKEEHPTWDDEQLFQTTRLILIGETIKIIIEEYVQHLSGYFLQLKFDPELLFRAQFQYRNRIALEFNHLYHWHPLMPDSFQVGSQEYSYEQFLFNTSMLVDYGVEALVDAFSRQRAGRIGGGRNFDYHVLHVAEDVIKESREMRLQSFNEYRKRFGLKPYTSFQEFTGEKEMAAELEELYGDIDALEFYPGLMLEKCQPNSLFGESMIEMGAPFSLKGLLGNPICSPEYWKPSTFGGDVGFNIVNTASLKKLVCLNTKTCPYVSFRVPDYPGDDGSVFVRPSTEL
Description: Inhibition of COX-1 in rat leukocytes assessed as reduction in PGE2 production from arachidonic acid at 10 nM preincubated for 10 mins by EIA. It counts as cell-based.

Series [5] can be described thus: Cytotoxicity against LPS-stimulated Wistar rat neutrophils assessed as reduction in cell viability at 10 nM after 18 hrs by trypan blue staining method. It counts as cell-based. The following applies: neutrophil, 0.01 µM. The gist of the method:
as §1

Results on twelve compounds are retold here after ChEMBL document CHEMBL1926643, “Synthesis, anti-inflammatory activity and molecular docking studies of 2,5-diarylfuran amino acid derivatives” (Eur J Med Chem, 2012).

The source made the active and inactive calls. The calls are words filed in the database; no cut-off is given here.

Turning to `COc1ccc(-c2ccc(-c3cccc(NC(=O)[C@@H]4CCCN4C(=O)OC(C)(C)C)c3)o2)cc1`, the Activity result in series [1] and in series [5] was “Non-toxic” throughout. In the series on Neutrophil [2], the result was inactive. Besides, in the series on Neutrophil [3], the result was Active. Further, the inhibition result in series [4] is “inactive”.
In the case of `COc1ccc(-c2ccc(-c3cccc(NC(=O)[C@H](CSCc4ccccc4)NC(=O)OCc4ccccc4)c3)o2)cc1`, the Activity result in series [1] and in series [5] was “Non-toxic” throughout. Moreover, the result with Neutrophil [2] and in the series on Neutrophil [3] was inactive. Further, the inhibition result in series [4] is “inactive”.
With `COc1ccc(-c2ccc(-c3cccc(NC(=O)[C@H](CCSC)NC(=O)OC(C)(C)C)c3)o2)cc1`, the inhibition result in series [4] is “inactive”.
On to `COc1ccc(-c2ccc(-c3cccc(NC(=O)[C@H](CCC(=O)OC(C)(C)C)NC(=O)OCC4c5ccccc5-c5ccccc54)c3)o2)cc1`, for which the inhibition result in series [4] was “inactive”.
Same read-out and setting: under `COc1ccc(-c2ccc(-c3cccc(NC(=O)CNC(=O)OC(C)(C)C)c3)o2)cc1` stands “inactive”; under `COc1ccc(-c2ccc(-c3cccc(NC(=O)[C@H](CCCNC(=N)NS(=O)(=O)c4ccc(C)cc4)NC(=O)OC(C)(C)C)c3)o2)cc1`, “inactive”.
Same read-out and setting: under `COc1ccc(-c2ccc(-c3cccc(NC(=O)[C@H](C)NC(=O)OC(C)(C)C)c3)o2)cc1` stands “inactive”.
Turning to `COc1ccc(-c2ccc(-c3cccc(NC(=O)[C@H](Cc4ccccc4)NC(=O)OC(C)(C)C)c3)o2)cc1`, the Activity result in series [1] and in series [5] was “Non-toxic” throughout. In addition, the result in the series with Neutrophil [2] and with Neutrophil [3] was inactive. Besides, the inhibition entry in series [4] is “inactive”.
Take `COc1ccc(-c2ccc(-c3cccc(NC(=O)[C@H](CC(C)C)NC(=O)OC(C)(C)C)c3)o2)cc1`: in series [4], the inhibition entry is “inactive”.
As for `Cc1ccc(-c2cc(C(F)(F)F)nn2-c2ccc(S(N)(=O)=O)cc2)cc1`, the outcome in the series on Neutrophil [2] was inactive. Moreover, in the series on Neutrophil [3], the result was Active.
With `COc1ccc(-c2ccc(-c3cccc(NC(=O)[C@@H](NC(=O)OC(C)(C)C)C(C)C)c3)o2)cc1`, the Activity entry in series [1] and in series [5] was “Non-toxic” each time. For the same compound, the result with Neutrophil [2] and with Neutrophil [3] was inactive. Further, the inhibition entry in series [4] was “inactive”.
As to `COc1ccc(-c2ccc(-c3cccc(NC(=O)[C@H](COC(=O)c4ccccc4)NC(=O)OC(C)(C)C)c3)o2)cc1`, the inhibition entry in series [4] is “inactive”.
